Numbering of substitutions follows the chain as printed.
Tests used:
Settings in all cases: stereoisomer not certain
OR5AC2 (Homo sapiens) = biological target: T1, OR5AC2 (Homo sapiens) (UniProt Q9NZP5)
T1 sequence (whole entry): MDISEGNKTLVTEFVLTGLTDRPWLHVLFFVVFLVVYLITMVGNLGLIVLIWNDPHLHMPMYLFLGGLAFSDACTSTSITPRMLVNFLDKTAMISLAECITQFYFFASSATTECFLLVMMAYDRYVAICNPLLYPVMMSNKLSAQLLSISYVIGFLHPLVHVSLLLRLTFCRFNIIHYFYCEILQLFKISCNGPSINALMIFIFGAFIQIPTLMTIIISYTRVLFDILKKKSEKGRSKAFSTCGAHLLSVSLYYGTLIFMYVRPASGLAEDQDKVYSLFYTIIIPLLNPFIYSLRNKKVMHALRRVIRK
Method in brief: (§1)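 Assay methods differ from source to source, frequently being transient luciferase assays in mammalian cell lines. For each receptor–molecule pair, the label responsive (active) applies when the original authors judged the measured signal statistically different from baseline, and non-responsive (inactive) applies otherwise.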

OR56B4 (Homo sapiens) = biological target: T2, OR56B4 (Homo sapiens) (UniProt Q8NH76)
T2 sequence (whole entry): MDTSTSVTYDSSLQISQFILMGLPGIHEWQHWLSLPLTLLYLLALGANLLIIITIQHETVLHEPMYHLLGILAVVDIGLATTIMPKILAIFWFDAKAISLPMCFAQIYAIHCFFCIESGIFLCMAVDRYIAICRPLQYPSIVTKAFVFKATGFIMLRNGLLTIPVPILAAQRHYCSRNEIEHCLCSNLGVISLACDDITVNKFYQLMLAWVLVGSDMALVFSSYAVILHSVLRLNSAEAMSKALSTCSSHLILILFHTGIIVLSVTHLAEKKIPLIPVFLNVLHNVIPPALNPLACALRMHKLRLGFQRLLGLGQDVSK
Method in brief: as §1

OR5A1 (Homo sapiens) = biological target: T3, OR5A1 (Homo sapiens) (UniProt Q8NGJ0)
T3 sequence (whole entry): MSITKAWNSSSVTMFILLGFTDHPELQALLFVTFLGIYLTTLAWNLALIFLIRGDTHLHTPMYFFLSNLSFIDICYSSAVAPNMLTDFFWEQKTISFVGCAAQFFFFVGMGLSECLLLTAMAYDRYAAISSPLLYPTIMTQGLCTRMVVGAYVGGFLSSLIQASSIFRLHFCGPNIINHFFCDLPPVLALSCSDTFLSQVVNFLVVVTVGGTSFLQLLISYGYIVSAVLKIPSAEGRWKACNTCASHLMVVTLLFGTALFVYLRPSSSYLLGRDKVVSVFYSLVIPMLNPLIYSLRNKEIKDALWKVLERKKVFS
Method in brief: as §1

OR5A2 (Homo sapiens) = biological target: T4, OR5A2 (Homo sapiens) (UniProt Q8NGI9)
T4 sequence (whole entry): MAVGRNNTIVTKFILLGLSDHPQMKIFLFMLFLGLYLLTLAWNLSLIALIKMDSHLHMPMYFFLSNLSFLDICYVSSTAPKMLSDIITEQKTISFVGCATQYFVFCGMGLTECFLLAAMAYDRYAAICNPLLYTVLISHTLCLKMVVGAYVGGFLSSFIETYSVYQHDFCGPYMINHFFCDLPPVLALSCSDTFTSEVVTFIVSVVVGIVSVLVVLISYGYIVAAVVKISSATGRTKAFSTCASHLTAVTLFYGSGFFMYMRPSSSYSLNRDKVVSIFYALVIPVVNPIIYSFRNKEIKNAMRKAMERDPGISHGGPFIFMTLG
Method in brief: as §1

OR5AK2 (Homo sapiens) = biological target: T5, OR5AK2 (Homo sapiens) (UniProt Q8NH90)
T5 sequence (whole entry): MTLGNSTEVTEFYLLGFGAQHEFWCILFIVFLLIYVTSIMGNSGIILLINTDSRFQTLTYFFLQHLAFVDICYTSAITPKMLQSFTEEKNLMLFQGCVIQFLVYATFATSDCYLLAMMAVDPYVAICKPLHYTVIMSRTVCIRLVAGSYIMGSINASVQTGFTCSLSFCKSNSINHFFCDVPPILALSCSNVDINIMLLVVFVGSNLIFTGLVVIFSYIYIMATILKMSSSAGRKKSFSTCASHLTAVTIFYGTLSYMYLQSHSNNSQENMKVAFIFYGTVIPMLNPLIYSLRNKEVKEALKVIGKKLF
Method in brief: as §1

OR5AN1 (Homo sapiens) = biological target: T6, OR5AN1 (Homo sapiens) (UniProt Q8NGI8)
T6 sequence (whole entry): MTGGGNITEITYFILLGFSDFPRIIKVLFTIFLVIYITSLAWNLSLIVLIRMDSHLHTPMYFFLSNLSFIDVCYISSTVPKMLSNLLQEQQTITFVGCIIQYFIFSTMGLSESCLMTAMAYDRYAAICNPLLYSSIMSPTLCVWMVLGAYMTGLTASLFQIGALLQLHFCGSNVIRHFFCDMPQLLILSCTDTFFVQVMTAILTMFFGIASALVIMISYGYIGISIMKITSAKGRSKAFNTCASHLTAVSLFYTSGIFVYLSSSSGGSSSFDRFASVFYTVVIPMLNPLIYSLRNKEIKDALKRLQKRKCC
Method in brief: as §1

OR5AP2 (Homo sapiens) = biological target: T7, OR5AP2 (Homo sapiens) (UniProt Q8NGF4)
T7 sequence (whole entry): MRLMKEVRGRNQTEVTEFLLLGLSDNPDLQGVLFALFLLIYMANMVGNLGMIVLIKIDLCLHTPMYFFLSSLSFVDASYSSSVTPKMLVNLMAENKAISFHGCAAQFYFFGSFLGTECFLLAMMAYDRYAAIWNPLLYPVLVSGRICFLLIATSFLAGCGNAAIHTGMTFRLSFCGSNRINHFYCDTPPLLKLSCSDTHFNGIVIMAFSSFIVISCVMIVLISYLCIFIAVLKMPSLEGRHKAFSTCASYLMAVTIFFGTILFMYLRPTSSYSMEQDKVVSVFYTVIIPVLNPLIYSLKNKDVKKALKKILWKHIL
Method in brief: as §1

OR5AR1 (Homo sapiens) = biological target: T8, OR5AR1 (Homo sapiens) (UniProt Q8NGP9)
T8 sequence (whole entry): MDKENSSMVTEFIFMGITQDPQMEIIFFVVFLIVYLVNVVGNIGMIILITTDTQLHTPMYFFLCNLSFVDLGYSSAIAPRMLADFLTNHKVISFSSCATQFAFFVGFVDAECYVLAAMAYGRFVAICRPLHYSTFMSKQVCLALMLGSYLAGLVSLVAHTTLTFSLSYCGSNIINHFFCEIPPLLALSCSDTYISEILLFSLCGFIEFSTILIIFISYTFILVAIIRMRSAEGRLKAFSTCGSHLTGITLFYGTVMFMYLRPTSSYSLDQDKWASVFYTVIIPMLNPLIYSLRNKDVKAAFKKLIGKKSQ
Method in brief: as §1

OR5AS1 (Homo sapiens) = biological target: T9, OR5AS1 (Homo sapiens) (UniProt Q8N127)
T9 sequence (whole entry): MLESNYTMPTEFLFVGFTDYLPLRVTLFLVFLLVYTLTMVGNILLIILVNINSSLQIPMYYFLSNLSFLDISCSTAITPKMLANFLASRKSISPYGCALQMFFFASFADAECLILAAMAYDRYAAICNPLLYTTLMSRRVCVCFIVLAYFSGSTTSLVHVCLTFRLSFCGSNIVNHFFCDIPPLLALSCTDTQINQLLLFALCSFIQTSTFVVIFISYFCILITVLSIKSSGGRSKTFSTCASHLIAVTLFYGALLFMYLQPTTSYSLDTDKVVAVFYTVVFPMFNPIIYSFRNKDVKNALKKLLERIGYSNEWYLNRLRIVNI
Method in brief: as §1

OR5AU1 (Homo sapiens) = biological target: T10, OR5AU1 (Homo sapiens) (UniProt Q8NGC0)
T10 sequence (whole entry): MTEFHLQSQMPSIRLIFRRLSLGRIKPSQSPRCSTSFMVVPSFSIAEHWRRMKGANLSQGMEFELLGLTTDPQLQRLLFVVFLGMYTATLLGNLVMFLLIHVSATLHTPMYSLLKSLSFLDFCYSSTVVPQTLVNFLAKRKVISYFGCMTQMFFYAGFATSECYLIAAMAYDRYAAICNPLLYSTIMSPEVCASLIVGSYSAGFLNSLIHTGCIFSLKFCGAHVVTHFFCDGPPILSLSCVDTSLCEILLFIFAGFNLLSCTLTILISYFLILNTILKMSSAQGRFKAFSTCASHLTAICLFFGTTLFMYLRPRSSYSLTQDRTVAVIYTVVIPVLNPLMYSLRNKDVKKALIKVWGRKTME
Method in brief: as §1

OR5B12 (Homo sapiens) = biological target: T11, OR5B12 (Homo sapiens) (UniProt Q96R08)
T11 sequence (whole entry): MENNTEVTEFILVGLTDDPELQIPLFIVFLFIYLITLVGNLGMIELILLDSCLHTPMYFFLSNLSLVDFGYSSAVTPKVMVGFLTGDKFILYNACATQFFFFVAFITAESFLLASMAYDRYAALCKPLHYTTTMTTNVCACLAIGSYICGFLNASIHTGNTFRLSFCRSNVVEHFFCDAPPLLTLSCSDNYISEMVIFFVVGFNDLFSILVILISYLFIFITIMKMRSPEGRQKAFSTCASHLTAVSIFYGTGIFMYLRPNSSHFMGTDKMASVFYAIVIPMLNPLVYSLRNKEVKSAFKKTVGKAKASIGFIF
Method in brief: as §1

OR5B17 (Homo sapiens) = biological target: T12, OR5B17 (Homo sapiens) (UniProt Q8NGF7)
T12 sequence (whole entry): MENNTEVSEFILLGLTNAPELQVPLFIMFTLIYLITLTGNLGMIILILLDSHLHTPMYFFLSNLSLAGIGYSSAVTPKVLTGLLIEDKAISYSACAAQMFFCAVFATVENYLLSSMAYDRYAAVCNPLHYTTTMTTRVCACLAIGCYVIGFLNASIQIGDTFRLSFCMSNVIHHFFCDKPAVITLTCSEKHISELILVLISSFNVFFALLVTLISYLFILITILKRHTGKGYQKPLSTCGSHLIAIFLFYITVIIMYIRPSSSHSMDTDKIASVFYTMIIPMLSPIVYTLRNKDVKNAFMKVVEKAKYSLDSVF
Method in brief: as §1

OR5B2 (Homo sapiens) = biological target: T13, OR5B2 (Homo sapiens) (UniProt Q96R09)
T13 sequence (whole entry): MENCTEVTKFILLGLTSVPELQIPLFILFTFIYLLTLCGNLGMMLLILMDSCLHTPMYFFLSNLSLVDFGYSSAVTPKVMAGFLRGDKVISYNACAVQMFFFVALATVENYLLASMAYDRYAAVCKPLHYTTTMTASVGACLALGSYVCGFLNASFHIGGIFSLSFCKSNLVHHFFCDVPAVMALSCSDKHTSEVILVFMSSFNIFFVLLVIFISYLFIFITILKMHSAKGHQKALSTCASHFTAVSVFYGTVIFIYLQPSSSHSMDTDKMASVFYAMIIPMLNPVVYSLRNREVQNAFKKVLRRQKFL
Method in brief: as §1

OR5B21 (Homo sapiens) = biological target: T14, OR5B21 (Homo sapiens) (UniProt A6NL26)
T14 sequence (whole entry): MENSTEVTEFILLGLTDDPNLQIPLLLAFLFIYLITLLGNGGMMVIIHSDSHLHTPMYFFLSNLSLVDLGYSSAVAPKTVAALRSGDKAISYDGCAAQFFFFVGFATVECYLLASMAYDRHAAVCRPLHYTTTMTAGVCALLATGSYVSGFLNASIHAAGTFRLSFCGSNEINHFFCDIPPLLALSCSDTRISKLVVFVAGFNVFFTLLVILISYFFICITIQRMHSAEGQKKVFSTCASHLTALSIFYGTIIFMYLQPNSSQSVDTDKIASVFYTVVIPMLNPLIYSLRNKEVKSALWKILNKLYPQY
Method in brief: as §1

OR5B3 (Homo sapiens) = biological target: T15, OR5B3 (Homo sapiens) (UniProt Q8NH48)
T15 sequence (whole entry): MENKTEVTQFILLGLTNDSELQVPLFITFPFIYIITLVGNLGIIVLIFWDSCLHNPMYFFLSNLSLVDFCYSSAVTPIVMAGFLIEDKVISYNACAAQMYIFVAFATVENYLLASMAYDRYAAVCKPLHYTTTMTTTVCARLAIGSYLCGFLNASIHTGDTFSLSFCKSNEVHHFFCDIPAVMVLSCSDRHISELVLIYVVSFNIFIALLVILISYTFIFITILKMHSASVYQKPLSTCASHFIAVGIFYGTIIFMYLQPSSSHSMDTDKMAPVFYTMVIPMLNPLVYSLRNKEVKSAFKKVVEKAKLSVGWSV
Method in brief: as §1

OR5A1 D183N = tested on: T16, OR5A1 D183N
T16 sequence (whole entry): T3 sequence (whole entry) with D183N
Method in brief: as §1

OR5B2 E6D = tested on: T17, OR5B2 E6D
T17 sequence (whole entry): T13 sequence (whole entry) with E6D
Method in brief: as §1

OR5B3 I198V G247A = tested on: T18, OR5B3 I198V G247A
T18 sequence (whole entry): T15 sequence (whole entry) with I198V, G247A
Method in brief: as §1

Measured: odorant receptor agonist call

CCCCCCCCC(OC(C)=O)OC(C)=O
inactive: OR5AC2 (Homo sapiens)

CC(CO)CS (centres undefined)
not listed: OR5A1 D183N | OR5B2 E6D | OR5B3 I198V G247A
inactive: all other assays above

CCCCCCC=CCCC=O
inactive: all assays above
